Data reported in ChEMBL document CHEMBL4152243, “Design, synthesis and biological activities of 2,3-dihydroquinazolin-4(1H)-one derivatives as TRPM2 inhibitors” (Eur J Med Chem, 2018).
pIC50: −log10 of the molar value. Calls of active or inactive are those of the source. The calls are words filed in the database; no cut-off is given here.

Key:
Assay type in all cases: cell-based
[1] = biological target: T1, Transient receptor potential cation channel subfamily M member 2 (Homo sapiens, UniProt O94759); assay: Inhibition of human TRPM2 expressed in HEK293 cells assessed as reduction in H2O2-induced intracellular calcium flux at 30 uM after 30 mins by Fluo3-AM dye based fluorescence imaging assay
T1 sequence (O94759 whole entry): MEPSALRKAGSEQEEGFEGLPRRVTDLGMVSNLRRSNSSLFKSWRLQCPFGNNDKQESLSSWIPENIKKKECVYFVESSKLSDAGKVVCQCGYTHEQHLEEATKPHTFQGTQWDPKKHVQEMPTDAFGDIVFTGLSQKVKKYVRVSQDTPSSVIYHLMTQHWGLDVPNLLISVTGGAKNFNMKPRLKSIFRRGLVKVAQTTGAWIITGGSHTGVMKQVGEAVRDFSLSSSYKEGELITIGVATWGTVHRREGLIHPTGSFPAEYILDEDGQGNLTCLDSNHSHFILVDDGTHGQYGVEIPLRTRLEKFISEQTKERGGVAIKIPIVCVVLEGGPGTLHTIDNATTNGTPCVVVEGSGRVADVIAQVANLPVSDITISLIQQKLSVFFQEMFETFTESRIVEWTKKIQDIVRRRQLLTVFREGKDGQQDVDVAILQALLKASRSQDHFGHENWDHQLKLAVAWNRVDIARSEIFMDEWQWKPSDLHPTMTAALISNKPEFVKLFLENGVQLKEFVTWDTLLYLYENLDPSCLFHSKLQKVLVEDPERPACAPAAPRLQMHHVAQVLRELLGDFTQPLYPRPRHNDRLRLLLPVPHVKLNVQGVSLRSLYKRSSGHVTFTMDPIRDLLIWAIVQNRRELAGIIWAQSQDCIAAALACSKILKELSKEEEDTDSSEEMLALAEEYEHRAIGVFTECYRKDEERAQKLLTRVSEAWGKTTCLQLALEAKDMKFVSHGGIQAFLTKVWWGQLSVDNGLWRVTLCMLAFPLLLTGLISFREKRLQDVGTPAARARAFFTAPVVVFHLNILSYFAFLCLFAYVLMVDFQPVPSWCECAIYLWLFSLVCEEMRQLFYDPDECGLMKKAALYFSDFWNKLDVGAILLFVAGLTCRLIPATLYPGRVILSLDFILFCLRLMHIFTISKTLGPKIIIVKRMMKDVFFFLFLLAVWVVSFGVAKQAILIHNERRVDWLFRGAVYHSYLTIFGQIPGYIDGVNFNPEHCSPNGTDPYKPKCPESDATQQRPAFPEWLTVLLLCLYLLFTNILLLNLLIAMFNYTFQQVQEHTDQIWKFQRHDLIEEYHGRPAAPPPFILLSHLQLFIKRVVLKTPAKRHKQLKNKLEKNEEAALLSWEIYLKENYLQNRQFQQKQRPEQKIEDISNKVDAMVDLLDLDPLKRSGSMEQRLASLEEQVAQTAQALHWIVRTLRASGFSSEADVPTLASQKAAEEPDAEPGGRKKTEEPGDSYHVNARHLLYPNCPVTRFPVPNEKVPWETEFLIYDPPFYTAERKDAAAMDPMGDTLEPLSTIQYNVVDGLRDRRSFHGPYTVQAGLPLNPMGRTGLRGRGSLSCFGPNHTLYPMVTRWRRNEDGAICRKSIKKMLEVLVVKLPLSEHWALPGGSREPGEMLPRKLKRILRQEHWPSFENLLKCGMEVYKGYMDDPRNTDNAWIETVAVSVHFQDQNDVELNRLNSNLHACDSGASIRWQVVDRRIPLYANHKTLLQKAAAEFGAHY

[2] = biological target: T1, Transient receptor potential cation channel subfamily M member 2; assay: Inhibition of human TRPM2 expressed in HEK293 cells assessed as reduction in ADPR-induced channel currents at 30 uM treated extracellularly after 60 secs by whole cell patch clamp electrophysiology method relative to control
Method in brief: (§1)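 Tetracycline-inducible HEK293 stably expressing human TRPM2 (1 µg/mL tetracycline), whole-cell patch clamp at room temperature. ECS (mM): 145 NaCl, 5.6 KCl, 2 MgCl2, 1.2 CaCl2, 10 HEPES, pH 7.2. ICS contained 500 µM ADPR (pH 7.3). Compound was added to ECS. Held at 0 mV with 500 ms ramps from -100 to 100 mV every 5 s. IC50 came from concentration–response curves; mean ± SEM from at least five cells.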

[3] = biological target: T2, Transient receptor potential cation channel subfamily M member 8 (Homo sapiens, UniProt Q7Z2W7); assay: Inhibition of human TRPM8 expressed in HEK293 cells assessed as reduction in menthol-induced channel currents at 30 uM treated intracellularly via pipette after 60 secs by whole cell patch clamp electrophysiology method
T2 sequence (Q7Z2W7 whole entry, looked up): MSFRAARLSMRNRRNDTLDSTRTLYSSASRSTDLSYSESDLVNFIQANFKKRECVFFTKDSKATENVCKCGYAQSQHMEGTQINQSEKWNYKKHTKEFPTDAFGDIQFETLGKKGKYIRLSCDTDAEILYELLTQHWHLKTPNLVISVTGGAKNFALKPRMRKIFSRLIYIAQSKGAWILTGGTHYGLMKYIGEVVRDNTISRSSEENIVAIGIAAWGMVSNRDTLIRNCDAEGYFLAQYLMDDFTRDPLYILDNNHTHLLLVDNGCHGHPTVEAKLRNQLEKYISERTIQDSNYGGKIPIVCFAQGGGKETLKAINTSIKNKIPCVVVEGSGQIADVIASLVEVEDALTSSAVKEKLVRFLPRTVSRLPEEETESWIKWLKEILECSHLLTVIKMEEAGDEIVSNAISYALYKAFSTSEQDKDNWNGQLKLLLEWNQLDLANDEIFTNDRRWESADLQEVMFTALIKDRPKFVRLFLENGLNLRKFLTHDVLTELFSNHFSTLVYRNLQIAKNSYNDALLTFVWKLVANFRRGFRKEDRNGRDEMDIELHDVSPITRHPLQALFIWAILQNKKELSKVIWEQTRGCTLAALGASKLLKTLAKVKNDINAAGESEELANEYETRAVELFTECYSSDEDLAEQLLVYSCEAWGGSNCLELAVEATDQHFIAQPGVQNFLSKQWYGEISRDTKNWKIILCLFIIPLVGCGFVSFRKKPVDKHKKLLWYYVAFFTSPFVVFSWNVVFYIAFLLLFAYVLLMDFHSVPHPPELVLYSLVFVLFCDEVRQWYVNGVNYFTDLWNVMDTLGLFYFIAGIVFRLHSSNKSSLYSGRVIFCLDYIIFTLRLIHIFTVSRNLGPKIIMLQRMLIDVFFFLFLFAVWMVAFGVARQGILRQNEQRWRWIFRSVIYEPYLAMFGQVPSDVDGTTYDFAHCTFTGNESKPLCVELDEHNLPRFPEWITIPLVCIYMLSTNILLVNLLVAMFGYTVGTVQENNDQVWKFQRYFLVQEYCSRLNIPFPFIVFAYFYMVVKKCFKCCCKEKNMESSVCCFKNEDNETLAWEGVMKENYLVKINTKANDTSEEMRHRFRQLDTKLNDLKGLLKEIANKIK
Method in brief: (§2)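 HEK293 were transiently transfected with human TRPM8 (pcDNA4/TO) plus GFP using Lipofectamine 2000 and recorded 24–48 h later by whole-cell patch clamp. TRPM8 was activated by 1 mM menthol in ECS. Compound at 30 µM was placed in ECS or ICS, with 0.1 mM 2-APB as reference inhibitor. Mean peak currents reported as mean ± SEM, n = 5.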

[4] = biological target: T1, Transient receptor potential cation channel subfamily M member 2; assay: Inhibition of human TRPM2 expressed in HEK293 cells assessed as reduction in ADPR-induced channel currents at 3 uM treated extracellularly after 60 secs by whole cell patch clamp electrophysiology method relative to control; method in brief: as §1
[5] = biological target: T1, Transient receptor potential cation channel subfamily M member 2; assay: Inhibition of human TRPM2 expressed in HEK293 cells assessed as reduction in ADPR-induced channel currents treated extracellularly after 60 secs by whole cell patch clamp electrophysiology method; method in brief: as §1
[6] = biological target: T2, Transient receptor potential cation channel subfamily M member 8; assay: Inhibition of human TRPM8 expressed in HEK293 cells assessed as reduction in menthol-induced channel currents at 30 uM treated extracellularly after 60 secs by whole cell patch clamp electrophysiology method relative to control; method in brief: as §2
[7] = tested on: Transient receptor potential cation channel subfamily M member 2 (Homo sapiens), O94759 [H995A]; assay: Inhibition of human TRPM2 H995A mutant expressed in HEK293 cells assessed as reduction in ADPR-induced channel currents at 30 uM treated extracellularly after 50 to 200 secs by whole cell patch clamp electrophysiology method
Chain of Transient receptor potential cation channel subfamily M member 2 (Homo sapiens), O94759 [H995A] (O94759 whole entry H995A): as the sequence (O94759 whole entry) above, with H995A counted along it

[8] = biological target: T1, Transient receptor potential cation channel subfamily M member 2; assay: Inhibition of human TRPM2 expressed in HEK293 cells assessed as reduction in ADPR-induced channel currents at 30 to 1000 uM treated simultaneously after 60 secs by whole cell patch clamp electrophysiology method
Method in brief: (§3)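 Human TRPM2 in tetracycline-inducible HEK293, recorded by whole-cell patch clamp at room temperature. Compound at 30 µM or 1 mM was added to the pipette ICS together with 500 µM ADPR; the ICS (mM) was 147 NaCl, 1 EGTA, 1 MgCl2, 24 HEPES, pH 7.3. Ramps ran from -100 to 100 mV every 5 s from a 0 mV hold, with leak subtraction from the first three ramps.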

[9] = biological target: T1, Transient receptor potential cation channel subfamily M member 2; assay: Inhibition of human TRPM2 expressed in HEK293 cells assessed as reduction in ADPR-induced channel currents at 30 to 1000 uM treated intracellularly after 60 secs by whole cell patch clamp electrophysiology method; method in brief: as §3
[10] = tested on: Transient receptor potential cation channel subfamily M member 2 (Homo sapiens), O94759 [D964A]; assay: Inhibition of human TRPM2 D964A mutant expressed in HEK293 cells assessed as reduction in ADPR-induced channel currents at 30 uM treated extracellularly after 50 to 200 secs by whole cell patch clamp electrophysiology method relative to control
Chain of Transient receptor potential cation channel subfamily M member 2 (Homo sapiens), O94759 [D964A] (O94759 whole entry D964A): as the sequence (O94759 whole entry) above, with D964A counted along it

Q: Which inhibition [1] does the source give for O=C1NC(c2c[nH]nc2-c2ccccc2)Nc2cccc(Cl)c21 (configuration not stated) here?
A: Active

Q: For Cc1cccc2c(=O)[nH]c(-c3c[nH]nc3-c3ccccc3)nc12, which inhibition [2] is on record?
A: 21.2%

Q: For Cc1cc(Br)cc2c1NC(c1c[nH]nc1-c1cccc3ccccc13)NC2=O (configuration not stated), which inhibition [3] is on record?
A: inactive

Q: And the inhibition [4]?
A: 48.7%

Q: What about the pIC50 [5] of the same compound?
A: 5.43

Q: And the inhibition [6]?
A: inactive

Q: And the inhibition [7]?
A: inactive

Q: O=c1[nH]c(SCc2ccncc2)nc2ccccc12 was tested. Which inhibition [1] did it give?
A: Active

Q: Cc1cc(Cl)cc2c1NC(c1c[nH]nc1-c1ccc(-c3ccccc3)cc1)NC2=O (configuration not stated) was tested. Which inhibition [2] did it give?
A: 17%

Q: For O=C1NC(c2cc(-c3ccccc3)c[nH]2)Nc2ccccc21 (configuration not stated), which inhibition [1] is on record?
A: Active

Q: How did the inhibition [1] turn out when O=C1NC(c2c[nH]nc2-c2ccccc2)Nc2c(I)cc(I)cc21 (configuration not stated) was run?
A: Active

Q: Cc1cc(Cl)cc2c1NC(c1c[nH]nc1-c1ccc(Br)cc1)NC2=O (configuration not stated) was tested. Which inhibition [2] did it give?
A: 51%

Q: For O=c1[nH]c(-c2c[nH]nc2-c2ccccc2)nc2ccccc12, which inhibition [2] is on record?
A: 28.7%

Q: Cc1cc(Br)c2c(c1)C(=O)NC(c1c[nH]nc1-c1ccccc1)N2 (configuration not stated) was tested. Which inhibition [1] did it give?
A: Active

Q: Which inhibition [2] does the source give for COc1cc(Br)cc2c1NC(c1c[nH]nc1-c1ccccc1)NC2=O (configuration not stated) here?
A: 50.4%

Q: With O=C1NC(c2c[nH]nc2-c2ccccc2)Nc2c(Br)cccc21 (configuration not stated) as the compound, how does the inhibition [1] read?
A: Active

Q: For Cc1cc(Cl)cc2c(=O)[nH]c(-c3c[nH]nc3-c3ccccc3)nc12, which inhibition [1] is on record?
A: Active

Q: How did the inhibition [1] turn out when Cc1cccc2c1C(=O)NC(c1c[nH]nc1-c1ccccc1)N2 (configuration not stated) was run?
A: Active

Q: For O=c1[nH]c(-c2c[nH]nc2-c2ccccc2)nc2ccc(Cl)cc12, which inhibition [1] is on record?
A: Active

Q: With Cc1cc(Cl)cc2c1NC(c1c[nH]nc1-c1ccc([N+](=O)[O-])cc1)NC2=O (configuration not stated) as the compound, how does the inhibition [2] read?
A: 90.4%

Q: And the inhibition [4]?
A: 43.4%

Q: Which inhibition [1] does the source give for O=c1[nH]c(-c2c[nH]nc2-c2ccccc2)nc2ncccc12 here?
A: Active

Q: How did the inhibition [2] turn out when O=C1NC(c2c[nH]nc2-c2ccccc2)Nc2ccc(Cl)cc21 (configuration not stated) was run?
A: 27.9%

Q: Cc1cc(F)cc2c1NC(c1c[nH]nc1-c1ccccc1)NC2=O (configuration not stated) was tested. Which inhibition [2] did it give?
A: 42.7%

Q: Which results are given for Cc1cc(Cl)cc2c1NC(c1c[nH]nc1-c1cccc3ccccc13)NC2=O (configuration not stated)?
A: inhibition [2]: 90.2%; inhibition [3]: inactive; inhibition [4]: 50.9%; pIC50 [5]: 5.40; inhibition [6]: inactive

Q: Which inhibition [4] does the source give for O=C1NC(c2c[nH]nc2-c2ccc([N+](=O)[O-])cc2)Nc2c(I)cc(Cl)cc21 (configuration not stated) here?
A: 34.9%

Q: Which inhibition [2] does the source give for O=C1NC(c2c[nH]nc2-c2ccccc2)Nc2c(F)cc(F)cc21 (configuration not stated) here?
A: 37.2%

Q: O=C1NC(c2c[nH]nc2-c2ccccc2)Nc2ccccc21 (configuration not stated) was tested. Which inhibition [2] did it give?
A: 55 to 68.1%

Q: And the inhibition [8]?
A: inactive

Q: What about the inhibition [9] of the same compound?
A: inactive

Q: What about the inhibition [1] of the same compound?
A: Active

Q: What about the inhibition [7] of the same compound?
A: 4%

Q: And the inhibition [10]?
A: 40 to 50%
